Active and inactive are the calls of the source. No cut-off for these calls is given here.
Assays:
[1] = test system: NCI-H1975; assay: Antiproliferative activity against human H1975 cells expressing EGFR L858R/T790M mutant assessed as cell growth inhibition measured after 72 hrs by MTT assay; type: functional, cell-based; conditions: NCI-H1975, 72 h
Procedure, shortened: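 MTT assay on H1975 cells grown in RPMI-1640 with 10% heat-inactivated FBS and 1% penicillin-streptomycin at 37 °C and 5% CO₂. Cells were seeded at 3000–8000 per well and left 24 h, then exposed to a concentration series for 72 h. MTT (5 mg/mL stock in PBS) was added for 4 h, supernatant removed and formazan dissolved in DMSO. IC50 was fitted by nonlinear regression (log inhibitor vs response).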

[2] = test system: von Hippel-Lindau disease tumor suppressor/Epidermal growth factor receptor (Homo sapiens), P00533+P40337 [L858R,T790M]; assay: Protac activity at VHL/EGFR L858R/T790M mutant in human H1975 cells assessed as induction of degradation of EGFR at 333 nM incubated for 48 hrs measured after compound wash-out for 48 hrs by Western blot analysis; type: cell-based; conditions: NCI-H1975
Procedure, shortened: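 H1975 cells (RPMI-1640, 10% heat-inactivated FBS) exposed to 333 nM for 48 h. Medium then replaced with compound-free medium, and lysates collected at the stated times. EGFR read by Western blot; n = 2.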

[3] = test system: HCC827; assay: Induction of apoptosis in human HCC827 cells assessed as apoptotic cells at 100 nM measured after 48 hrs by AnnexinV-FITC/propidium iodide staining based flow cytometry analysis relative to control; type: functional
Procedure, shortened: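 To measure apoptosis, cells were seeded at 0.5–1 × 10⁶ per well, grown 24 h, then treated for 48 h. Collected cells were stained with an Annexin V-FITC apoptosis detection kit following its instructions, and apoptosis rate was read by flow cytometry. n = 2.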

[4] = test system: NCI-H1975; assay: Induction of cell cycle arrest in human NCI-H1975 cells assessed as accumulation at G1 phase measured at 333 to 1000 nM measured after 48 hrs by propidium iodide staining based flow cytometry analysis; type: functional; conditions: dose 333-1000 nM
Procedure, shortened: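 Cell cycle: cells were seeded at 0.5–1 × 10⁶ per well for 24 h, then treated 48 h. They were collected and washed twice in PBS, stained with PI/RNase at 37 °C for 15 min, and analysed by flow cytometry. n = 2.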

[5] = test system: HCC827; assay: Inhibition of colony formation in human HCC827 cells at 1 nM incubated for 15 days by crystal violet staining based analysis; type: functional, cell-based; conditions: time 15.0 day
Procedure, shortened: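 Colony formation: 200 cells per well were seeded and incubated 24 h, then kept with compound for 15 days. After three PBS washes, cells were fixed in cold 75% ethanol and stained with 0.1% crystal violet in water for 1 h. Colonies were counted.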

[6] = test system: von Hippel-Lindau disease tumor suppressor/Epidermal growth factor receptor (Homo sapiens), P00533+P40337 [UNDEFINED MUTATION]; assay: Protac activity at VHL/EGFR del19 mutant in human HCC827 cells assessed as induction of EGFR degradation at 33 nM by Western blot analysis; type: cell-based; conditions: time 12-72 hrs, TDE = time-dependent effect
Procedure, shortened: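 Time course in HCC827 cells at 33 nM, with protein harvested at each stated time point. EGFR^del19 detected by Western blot.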

[7] = test system: von Hippel-Lindau disease tumor suppressor/Epidermal growth factor receptor (Homo sapiens), P00533+P40337 [UNDEFINED MUTATION]; assay: Protac activity at VHL/EGFR del19 mutant in human HCC827 cells assessed as maximal induction of EGFR degradation at 33 nM measured after 48 hrs by Western blot analysis; type: cell-based
Procedure, shortened: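 HCC827 cells seeded at 0.5–1 × 10⁶ per well, then treated at the stated concentrations for 48 h. EGFR by Western blot; n = 3. DC₅₀ (concentration giving 50% EGFR loss) by nonlinear regression, log(inhibitor) vs response.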

[8] = test system: von Hippel-Lindau disease tumor suppressor/Epidermal growth factor receptor (Homo sapiens), P00533+P40337 [UNDEFINED MUTATION]; assay: Protac activity at VHL/EGFR del19 mutant in human HCC827 cells assessed as induction of EGFR degradation by measuring reduction in EGFR phosphorylation at 3 nM incubated for 48 hrs by Western blot analysis; type: cell-based
Procedure, shortened: (§1)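 HCC827 or H1975 cells treated at the stated concentrations for 48 h. Lysates probed by Western blot for EGFR, P-EGFR, Akt and P-Akt (each 1:1000); n = 2.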

[9] = test system: von Hippel-Lindau disease tumor suppressor/Epidermal growth factor receptor (Homo sapiens), P00533+P40337 [L858R,T790M]; assay: Protac activity at VHL/EGFR L858R/T790M mutant in human H1975 cells assessed as induction of degradation of EGFR by measuring reduction in EGFR phosphorylation at 100 nM incubated for 48 hrs by Western blot analysis; type: cell-based; conditions: NCI-H1975; procedure, shortened: as §1
[10] = test system: HCC827; assay: Effect on Akt protein expression in human HCC827 cells at 0.003 to 0.33 uM incubated for 48 hrs by Western blot analysis; type: functional, cell-based; conditions: dose 0.003-0.33 µM
[11] = test system: NCI-H1975; assay: Effect on Akt protein expression in human H1975 cells at 0.1 to 1 uM incubated for 48 hrs by Western blot analysis; type: functional, cell-based; conditions: dose 0.1-1 µM
[12] = test system: von Hippel-Lindau disease tumor suppressor/Epidermal growth factor receptor (Homo sapiens), P00533+P40337 [UNDEFINED MUTATION]; assay: Protac activity at VHL/EGFR del19 mutant in human HCC827 cells assessed as induction of EGFR degradation at 1 to 33 nM incubated for 24 hrs by Western blot analysis; type: cell-based; conditions: dose 1-33 nM
Procedure, shortened: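 HCC827 cells seeded at 0.5–1 × 10⁶ per well, grown 24 h, then treated at the stated concentrations for 24 h. EGFR^del19 level by Western blot with anti-EGFR antibody and β-actin loading control.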

[13] = test system: von Hippel-Lindau disease tumor suppressor/Epidermal growth factor receptor (Homo sapiens), P00533+P40337 [UNDEFINED MUTATION]; assay: Protac activity at VHL/EGFR del19 mutant in human HCC827 cells assessed as induction of EGFR degradation at 0.033 uM pretreated with ubiquitination inhibitor, MLN4924 for 2 hrs followed by incubation with compound for 24 hrs by Western blot analysis; type: cell-based
[14] = test system: von Hippel-Lindau disease tumor suppressor/Epidermal growth factor receptor (Homo sapiens), P00533+P40337 [UNDEFINED MUTATION]; assay: Protac activity at VHL/EGFR del19 mutant in human HCC827 cells assessed as induction of EGFR degradation at 0.033 uM pretreated with EGFR inhibitor, F for 2 hrs followed by incubation with compound for 24 hrs by Western blot analysis; type: cell-based
[15] = test system: von Hippel-Lindau disease tumor suppressor/Epidermal growth factor receptor (Homo sapiens), P00533+P40337 [UNDEFINED MUTATION]; assay: Protac activity at VHL/EGFR del19 mutant in human HCC827 cells assessed as induction of EGFR degradation at 0.033 uM pretreated with VHL ligand, VHL-L for 2 hrs followed by incubation with compound for 24 hrs by Western blot analysis; type: cell-based
[16] = test system: von Hippel-Lindau disease tumor suppressor/Epidermal growth factor receptor (Homo sapiens), P00533+P40337 [UNDEFINED MUTATION]; assay: Protac activity at VHL/EGFR del19 mutant in human HCC827 cells assessed as induction of EGFR degradation at 0.033 uM pretreated with proteasome inhibitor, MG132 for 2 hrs followed by incubation with compound for 24 hrs by Western blot analysis; type: cell-based
[17] = test system: von Hippel-Lindau disease tumor suppressor/Epidermal growth factor receptor (Homo sapiens), P00533+P40337 [UNDEFINED MUTATION]; assay: Protac activity at VHL/EGFR del19 mutant in human HCC827 cells assessed as induction of EGFR degradation at 0.1 to 0.3 nM precultured in medium without FBS followed by incubation with compound for 16 hrs by Western blot analysis; type: cell-based; conditions: dose 0.1-0.3 nM
Procedure, shortened: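 HCC827 or H1975 cells precultured 8 h in medium with or without FBS, then treated at the stated concentrations for 16 h. EGFR protein by Western blot; n = 3.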

[18] = test system: von Hippel-Lindau disease tumor suppressor/Epidermal growth factor receptor (Homo sapiens), P00533+P40337 [L858R,T790M]; assay: Protac activity at VHL/EGFR L858R/T790M mutant in human H1975 cells assessed as induction of degradation of EGFR at 0.1 uM pretreated with mTOR inhibitor, rapamycin for 8 hrs followed by incubation with compound for 16 hrs by Western blot analysis; type: cell-based; conditions: NCI-H1975
Procedure, shortened: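 H1975 cells given rapamycin at the stated concentrations for 8 h, then compound for 16 h. EGFR by Western blot; n = 3.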

Cc1ncsc1-c1ccc(CNC(=O)[C@@H]2C[C@@H](O)CN2C(=O)[C@@H](NC(=O)CCCCCCN2CCN(c3ccc(Nc4ncc5nc(Nc6ccccc6)n(C6CCCC6)c5n4)cc3)CC2)C(C)(C)C)cc1
IC50 [1]: 203 nM | Activity [2]: Active | Activity [3]: 44.8% | Activity [4]: Active | inhibition [5]: Active | Activity [6]: Tde | Emax [7]: 80.4% | Activity [8]: Active | Activity [9]: Active | Activity [10]: inactive | Activity [11]: inactive | Activity [12]: Active | Activity [13]: inactive | Activity [14]: inactive | Activity [15]: Active | Activity [16]: Active | Activity [17]: Active | Activity [18]: Active

Reference: ChEMBL document CHEMBL4706553, “Discovery of potent small molecule PROTACs targeting mutant EGFR” (Eur J Med Chem, 2020)
